# Experimental data: ChEMBL document CHEMBL1128216, “Rational design and synthesis of small molecule, non-oligosaccharide selectin inhibitors: (alpha-D-mannopyranosyloxy)biphenyl-substituted carboxylic acids” (J Med Chem, 1995)
# What was measured:
# [1] = target: T1, P-selectin (Homo sapiens) (UniProt P16109); experiment: In vitro inhibitory activity against sialyl Lewis X expressing HL60 cell binding Selectin P at 27 mM concentration; assay type: cell-based; conditions: HL-60
# T1 sequence (whole entry): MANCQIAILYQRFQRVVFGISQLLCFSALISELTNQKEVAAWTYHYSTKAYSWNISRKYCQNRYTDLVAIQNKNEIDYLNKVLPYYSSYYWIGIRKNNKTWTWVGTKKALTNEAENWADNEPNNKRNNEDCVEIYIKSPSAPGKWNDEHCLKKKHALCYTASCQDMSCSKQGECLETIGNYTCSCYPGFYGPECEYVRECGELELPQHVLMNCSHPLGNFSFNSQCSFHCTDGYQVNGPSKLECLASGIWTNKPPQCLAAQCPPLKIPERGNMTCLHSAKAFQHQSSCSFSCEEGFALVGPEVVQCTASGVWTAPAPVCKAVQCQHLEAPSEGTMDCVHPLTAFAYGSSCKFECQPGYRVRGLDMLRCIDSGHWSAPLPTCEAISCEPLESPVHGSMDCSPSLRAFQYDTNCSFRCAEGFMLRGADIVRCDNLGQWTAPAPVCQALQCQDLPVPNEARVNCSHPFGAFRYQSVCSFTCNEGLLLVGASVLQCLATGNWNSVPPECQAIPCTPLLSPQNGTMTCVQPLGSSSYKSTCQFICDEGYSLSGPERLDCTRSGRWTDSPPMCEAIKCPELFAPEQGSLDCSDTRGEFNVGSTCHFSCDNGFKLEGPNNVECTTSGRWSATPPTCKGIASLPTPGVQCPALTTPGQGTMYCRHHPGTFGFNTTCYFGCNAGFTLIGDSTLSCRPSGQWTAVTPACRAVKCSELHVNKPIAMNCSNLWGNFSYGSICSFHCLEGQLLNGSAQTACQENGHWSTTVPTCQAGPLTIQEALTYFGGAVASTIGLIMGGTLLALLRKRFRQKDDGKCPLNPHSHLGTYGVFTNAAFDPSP
# [2] = target: T2, L-selectin (Mus musculus) (UniProt P18337); experiment: In vitro inhibitory activity against sialyl Lewis X expressing HL60 cell binding to Selectin L at 6 mM concentration; assay type: cell-based; conditions: HL-60
# T2 sequence (whole entry): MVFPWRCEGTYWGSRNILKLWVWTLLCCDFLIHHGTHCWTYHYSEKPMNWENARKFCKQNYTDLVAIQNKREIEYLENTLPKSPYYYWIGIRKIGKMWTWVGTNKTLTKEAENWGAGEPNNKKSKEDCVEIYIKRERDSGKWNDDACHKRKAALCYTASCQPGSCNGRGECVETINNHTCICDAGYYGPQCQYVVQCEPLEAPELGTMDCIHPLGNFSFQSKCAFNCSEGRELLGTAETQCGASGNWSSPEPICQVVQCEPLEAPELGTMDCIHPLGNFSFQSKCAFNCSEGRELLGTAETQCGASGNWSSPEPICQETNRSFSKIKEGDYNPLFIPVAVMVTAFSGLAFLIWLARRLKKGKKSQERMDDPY
# E-selectin = target: T3, E-selectin (Homo sapiens, UniProt P16581); experiment: In vitro inhibition of HL60 (human leukemia) cell binding to human recombinant e-selectin.; assay type: cell-based, HL-60
# T3 sequence (P16581 whole entry): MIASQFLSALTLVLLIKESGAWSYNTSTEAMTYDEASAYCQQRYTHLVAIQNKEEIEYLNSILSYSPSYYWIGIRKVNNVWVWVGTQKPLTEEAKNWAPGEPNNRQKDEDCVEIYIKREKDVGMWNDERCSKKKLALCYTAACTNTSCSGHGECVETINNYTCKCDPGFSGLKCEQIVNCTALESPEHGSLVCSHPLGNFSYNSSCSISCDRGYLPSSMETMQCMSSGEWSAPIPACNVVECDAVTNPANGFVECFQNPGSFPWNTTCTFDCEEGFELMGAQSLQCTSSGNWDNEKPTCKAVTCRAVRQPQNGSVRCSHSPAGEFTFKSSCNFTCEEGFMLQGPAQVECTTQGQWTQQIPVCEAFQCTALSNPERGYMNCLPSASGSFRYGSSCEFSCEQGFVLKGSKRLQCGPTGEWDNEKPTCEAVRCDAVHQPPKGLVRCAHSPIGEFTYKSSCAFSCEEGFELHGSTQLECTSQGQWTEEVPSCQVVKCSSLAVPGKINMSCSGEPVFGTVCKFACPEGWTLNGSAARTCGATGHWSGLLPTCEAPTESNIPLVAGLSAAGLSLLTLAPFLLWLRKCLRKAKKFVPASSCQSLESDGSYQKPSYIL
# Summary of the method: (§1)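 Human E-selectin (lectin, EGF and two complement repeats) fused to mouse IgG was captured on anti-mouse IgG magnetic beads overnight at 4 °C. Wells were pre-blocked with 3% BSA/PBS. Compound in PBS was mixed with calcein-labelled HL60 cells (10⁷/mL, RPMI 1640 + 10% FCS) and beads (4 × 10⁶/mL) for 10 min at room temperature. Unbound cells were removed magnetically with two PBS washes, and bound cells were lysed in 1% NP40.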
# P-selectin = target: T4, P-selectin (Homo sapiens, UniProt P16109); experiment: In vitro inhibitory activity against sialyl Lewis X expressing HL60 cell binding Selectin P; assay type: cell-based, HL-60
# T4 sequence (P16109 whole entry): T1 sequence (whole entry)
# [3] = target: T5, E-selectin (Homo sapiens) (UniProt P16581); experiment: In vitro inhibitory activity against sialyl Lewis X expressing HL60 cell binding to recombinant human E-selectin at 17 mM concentration; assay type: cell-based; conditions: HL-60; summary of the method: as §1
# T5 sequence (whole entry): T3 sequence (P16581 whole entry)
# [4] = target: T5, E-selectin (Homo sapiens); experiment: In vitro inhibitory activity against sialyl Lewis X expressing HL60 cell binding to recombinant human E-selectin at 32 mM concentration; assay type: cell-based; conditions: HL-60; summary of the method: as §1
# [5] = target: T2, L-selectin (Mus musculus); experiment: In vitro inhibitory activity against sialyl Lewis X expressing HL60 cell binding Selectin L at 5 mM concentration; assay type: cell-based; conditions: HL-60
# [6] = target: T1, P-selectin (Homo sapiens); experiment: In vitro inhibitory activity against sialyl Lewis X expressing HL60 cell binding Selectin P at 20 mM concentration; assay type: cell-based; conditions: HL-60
# [7] = target: T5, E-selectin (Homo sapiens); experiment: In vitro inhibitory activity against sialyl Lewis X expressing HL60 cell binding to recombinant human E-selectin at 27 mM concentration; assay type: cell-based; conditions: HL-60; summary of the method: as §1
# [8] = target: T1, P-selectin (Homo sapiens); experiment: In vitro inhibitory activity against sialyl Lewis X expressing HL60 cell binding Selectin P at 24 mM concentration; assay type: cell-based; conditions: HL-60
structure (smiles),measurement,setting,value
O=C(O)c1cccc(-c2ccccc2O[C@H]2O[C@H](CO)[C@@H](O)[C@@H](O)[C@@H]2O)c1,inhibition,[1],0%
same,inhibition,[2],15%
same,IC50,E-selectin,16 mM
O=C(O)C(Oc1cccc(-c2ccccc2O[C@H]2O[C@H](CO)[C@@H](O)[C@@H](O)[C@@H]2O)c1)c1ccccc1 (stereo partly drawn),IC50,P-selectin,17 mM
same,inhibition,[3],70%
same,inhibition,[2],0%
O=C(O)C[C@@H](NC(=O)c1cccc(-c2ccccc2O[C@H]2O[C@H](CO)[C@@H](O)[C@@H](O)[C@@H]2O)c1)C(=O)O,inhibition,[4],0%
same,inhibition,[5],0%
same,inhibition,[6],40%
NCCCC[C@H](NC(=O)c1ccc(-c2ccccc2O[C@H]2O[C@H](CO)[C@@H](O)[C@@H](O)[C@@H]2O)cc1)C(=O)O,inhibition,[7],33%
O=C(O)COCc1cccc(-c2ccccc2O[C@H]2O[C@H](CO)[C@@H](O)[C@@H](O)[C@@H]2O)c1,inhibition,[2],30%
same,inhibition,[8],0%
same,IC50,E-selectin,9.5 mM
